# Compounds with a hit are over-represented: about 2.6% of the library has one in this group of screens.
# AF4-AF9 inh – MLL-AF4/AF9 protein interaction inhibition; hit rate 0.47% among 350,000; AlphaScreen, biotin-AF4 peptide binding to FLAG-AF9; inhibition, % at 10 µM; P42568;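 active means every replicate reaching a set inhibition limit, whatever the replicate mean, cut at about 25% in these data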
# INS-1E GSIS act – primary screen for activators of insulin secretion dependent on glucose, INS-1E cells, GLuc reporter luminescence. INS-1E GLuc reporter insulin secretion, 2-3 h. activation, % at 16.6 µM. hit rate 0.61% among 370,000;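 active means lowest replicate activation of at least 40%, so every replicate reaches that level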
# E-selectin induc – E-selectin induction on HUVECs; P16581; HUVEC E-selectin immunofluorescence imaging; normalized: neutral wells 0, TNF-alpha wells 100; activation, % at 7.58 µM; hit rate 0.37% among 260,000; AID 686992;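 active means mean E-selectin-positive cell signal at least 10% of the positive control, reached in at least 60% of replicates, without over 20% cell loss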
#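 Read-out basis: % PE-positive cells; Test system: HUVEC primary endothelial cells; Technique: immunofluorescence imaging; Dosing: single-point compound dose.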
# RAD54 branch – RAD54 (human) branch migration inhibition. RAD54 Holliday junction branch migration, FAM/BHQ fluorescence. Q92698. hit rate 0.14% among 360,000. inhibition, % at 10.4 µM;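 active means mean normalized replicate activity at least 40 and at least half of replicates scoring 40 or more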;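 further: inhibitors cause a drop in the FAM fluorescence signal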
# RAD52 anneal inh – inhibitors of human RAD52 DNA annealing; P43351; recombinant RAD52 DNA annealing, FRET fluorescence; inhibition, % at 18.7 µM; hit rate 0.46% among 360,000; AID 651710;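 active means every replicate showing at least 50% inhibition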
# Ecoli rRNA inh – inhibitors of bacterial rRNA selective over humanized ribosomes | E. coli WT GFP vs humanized-ribosome RFP mutants, fluorescence, 24 h; active compounds read low; DMSO median 0, no signal -100 | GFP signal change (wild-type ribosome), % (no concentration beside the values) | hit rate 1.6% among 350,000 | AID 720706;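 active means significant combined selectivity score with lowered wild-type GFP, culture density cut under 30%, mutant RFP and density less affected; inactive means any of these conditions unmet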
# A number is an active result; . = inactive; / = not tested or not shown; ! = repeats disagree.
SMILES,AF4-AF9 inh,INS-1E GSIS act,E-selectin induc,RAD54 branch,RAD52 anneal inh,Ecoli rRNA inh
COc1ccc(NC(=O)N[C@H]2CC[C@H](CCNC(=O)c3ccccc3F)O[C@H]2CO)cc1,.,.,.,.,.,.
O=C1/C(=C/c2cccs2)SC(=S)N1CC(=O)N1CCCCC1CCO (centres undefined),.,.,/,.,.,-24.8
COc1ccc(C2CC(c3cccs3)=NN2S(C)(=O)=O)cc1 (centres undefined),.,.,.,.,.,.
O=c1[nH]c2ccccc2nc1-c1c[nH]c2ccccc12,.,.,.,.,.,-26
CCN(CC(=O)NCc1cccs1)C(=O)CCOc1ccccc1,.,.,.,.,.,.
Cc1cc(/C=C(\C#N)C(=O)Nc2ccccc2)c(C)n1-c1ccc(C(=O)O)cc1,.,.,/,.,.,.
CO[C@H]1CN(C)C(=O)c2ccc(NC(=O)c3ccc(Oc4ccccc4)cc3)cc2OC[C@H](C)NC[C@@H]1C,.,.,.,.,51,.
CCOc1cc(/C=C(\CC(=O)O)c2nc3ccccc3s2)ccc1OCC(=O)Nc1cccc(C(F)(F)F)c1,.,.,.,.,.,.
CN(C)CCNc1ncnc2ccccc12,/,.,/,.,.,.
Nc1nc(N)c(C=Nc2ccc(Br)cc2)c(Nc2ccc(Br)cc2)n1,.,.,/,.,.,-25
COC(=O)N/N=C/c1ccc(-c2cccc(Cl)c2)o1,/,.,.,/,/,/
Cc1cc(C)nc(-n2nc(C)c(Sc3ccc(F)cc3)c2N)n1,.,.,/,.,.,-40
COc1cccc(CN2CC3(C2)CN(C(=O)C2CC2)[C@@H](CO)c2c3c3ccc(OC)cc3n2C)c1,26,.,.,/,/,.
COc1ccc(CN(C)C[C@@H]2OCCCC[C@H](C)Oc3ccc(NC(=O)CCCN(C)C)cc3C(=O)N([C@@H](C)CO)C[C@H]2C)cc1,.,.,.,/,.,.
C[C@H](CO)N1C[C@H](C)[C@@H](CN(C)Cc2ccc(Cl)c(Cl)c2)OCCCC[C@H](C)Oc2ccc(N(C)C)cc2C1=O,42.7,.,.,/,.,.
CC(C)Cc1nnc(NS(=O)(=O)c2ccccc2)s1,.,.,.,.,.,-16.6
COc1ccc(S(=O)(=O)N(C)C[C@H]2Oc3ccc(NC(=O)Nc4c(C)noc4C)cc3C(=O)N([C@H](C)CO)C[C@@H]2C)cc1,.,.,55!,.,.,.
C[C@H](CO)N1C[C@H](C)[C@H](CN(C)C(=O)Nc2ccc(F)cc2)Oc2ccc(N(C)C)cc2CC1=O,.,.,.,.,.,.
C[C@H]1CN([C@@H](C)CO)C(=O)Cc2cc(NS(C)(=O)=O)ccc2O[C@H]1CN(C)C(=O)Nc1cccc2ccccc12,.,.,/,.,.,.
COc1ccc(NC(=O)Nc2ccc3c(c2)C(=O)N([C@H](C)CO)C[C@@H](C)[C@H](CN(C)Cc2ccccc2)OCCCC[C@H](C)O3)cc1,.,.,.,.,59,.
Cc1noc(C)c1NC(=O)N(C)C[C@@H]1Oc2cc(C#CCC3CCCC3)ccc2S(=O)(=O)N([C@H](C)CO)C[C@@H]1C,.,.,.,.,99,.
C[C@H](CO)N1C[C@H](C)[C@@H](CN(C)Cc2ccc(Cl)c(Cl)c2)Oc2ccc(NC(=O)CCCN(C)C)cc2CC1=O,.,.,.,.,59.5,.
C[C@@H]1CN([C@H](C)CO)C(=O)c2cc(NC(=O)C3CCCCC3)ccc2O[C@H]1CN(C)C(=O)Nc1ccc2c(c1)OCO2,.,.,177,.,/,.
O=C(NCc1ccccc1Cl)NCc1ccccc1Cl,31.8,.,.,/,.,.
CCN(CC)C(=O)c1ccccc1NS(=O)(=O)c1cccs1,.,.,.,.,.,.
SMILES,AF4-AF9 inh,INS-1E GSIS act,E-selectin induc,RAD54 branch,RAD52 anneal inh,Ecoli rRNA inh
COCCCN(C(=S)NC(=O)c1ccc(Br)cc1)c1c(N)n(Cc2ccccc2)c(=O)[nH]c1=O,.,.,.,/,.,.
CO[C@@H]1CN(C)C(=O)c2ccc(NC(=O)c3nc4ccccc4s3)cc2OC[C@H](C)N(Cc2ccncc2)C[C@@H]1C,.,.,.,.,.,.
C[C@H](CO)N1C[C@H](C)[C@H](CN(C)S(=O)(=O)c2ccc(Cl)cc2)Oc2ccc(NS(=O)(=O)c3ccc(F)cc3)cc2C1=O,.,.,.,.,.,.
N#Cc1ccc(-c2ccc3c(c2)[C@@H]2[C@@H](CCN2C(=O)c2ccc4c(c2)OCO4)[C@H](CO)N3)cc1,.,.,.,.,.,.
COC(=O)Cc1[nH]n(-c2nc3ccccc3s2)c(=O)c1C(C)=Nc1ccc(C)cc1,.,.,/,/,.,-25.9
CC(C)NC(=O)N(C)C[C@H]1Oc2ccc(NC(=O)CCN3CCOCC3)cc2C(=O)N([C@H](C)CO)C[C@@H]1C,.,.,43.2,.,.,.
C[C@H](CO)N1C[C@H](C)[C@H](CN(C)Cc2ccc(-c3ccccc3)cc2)Oc2ccc(NC(=O)CCCN(C)C)cc2CC1=O,.,.,/,.,52.8,.
CCN(C(=O)Cn1ccc(C(F)(F)F)n1)c1c(N)n(Cc2ccccc2)c(=O)[nH]c1=O,.,.,110.4,.,.,.
CCCCCC/C(C=O)=C\c1ccccc1,/,.,/,.,.,.
O=S(=O)(c1ccc(-c2nc3ccccc3s2)cc1)N1CCCC1,/,.,/,/,/,/
C/C=C/c1ccc([C@@H]2[C@@H](CO)N(C(=O)CN(C)C)C23CN(C(=O)C2CCC2)C3)cc1,.,.,.,/,.,.
CC1CN(C(=O)/C=C/c2ccc([N+](=O)[O-])s2)CC(C)O1 (centres undefined),.,.,/,/,.,.
C[C@@H]1CN([C@@H](C)CO)C(=O)c2cc(-c3ccc(C#N)cc3)cnc2O[C@H]1CN(C)CC1CCCCC1,.,.,.,.,.,.
CC(=O)N1CCN(C(=O)COC(=O)c2ccc(S(C)(=O)=O)cc2)CC1,.,66.8,.,.,.,.
N#CCSc1nc2ccccc2c(=O)n1CC1CCCC1,.,44,/,.,.,.
O=[N+]([O-])c1ccccc1S(=O)(=O)Nc1ccc(-c2ccc(N3CCOCC3)nn2)cc1,.,71,/,.,.,.
COC(=O)CC1=C(c2ccc([N+](=O)[O-])cc2)CCC1=O,.,.,.,.,.,-19
CC1(C)CC[C@]2(C(=O)O[C@@H]3O[C@H](CO)[C@@H](O)[C@H](O)[C@H]3O)CC[C@]3(C)C(=CCC4[C@@]5(C)CC[C@H](O[C@@H]6O[C@H](C(=O)O)[C@@H](O[C@H]7OC[C@@H](O)[C@@H](O)[C@@H]7O)[C@H](O)[C@H]6O)C(C)(C)C5CC[C@]43C)[C@@H]2C1 (some centres undefined),.,.,.,.,.,.
C[C@H](CO)N1C[C@H](C)[C@@H](CN(C)C(=O)Nc2ccc(C(F)(F)F)cc2)Oc2ccc(NC(=O)C3CC3)cc2CC1=O,.,.,.,.,.,.
COC(=O)c1sccc1NC(=S)N1CCN(C)CC1,.,42,.,/,.,.
COc1cccc(NC(=O)N2[C@@H]3CNC[C@H]2C3c2ccc(-c3cccc(OC)c3)cc2)c1 (some centres undefined),.,.,.,/,66.5!,.
Cc1ccc(NC2CCCN(C(=O)c3cccnc3)C2)cc1C (centres undefined),.,.,/,.,.,.
C[C@@H]1CN([C@H](C)CO)S(=O)(=O)c2ccc(-c3ccccc3)cc2O[C@H]1CN(C)C,.,.,.,.,.,.
COc1ccccc1CN(C)CC(=O)Nc1ccc(Cl)cc1C(F)(F)F,.,.,.,/,.,-34
